Source: ChEMBL document CHEMBL5385966, “Synthesis and biological evaluation of new naphthalimide-thiourea derivatives as potent antimicrobial agents active against multidrug-resistant Staphylococcus aureus and Mycobacterium tuberculosis” (RSC Med Chem, 2024)
Values after ≈ are worked out from the molar mass of the structure shown. Active and inactive are the calls of the source. No cut-off for these calls is given here.

Experiments:
[1] = test system: Staphylococcus aureus; test: Antibacterial activity against methicillin/ceftriaxone/meropenem/vancomycin/teicoplanin-resistant Staphylococcus aureus VRS12 clinical isolate assessed as bacterial growth inhibition incubated for 16 to 18 hrs by CLSI based antibiotic susceptibility testing method; type: functional; conditions: time 16-18 hrs
In short: (§1)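 Broth microdilution in cation-adjusted Mueller-Hinton broth. Compounds were tested at […], with levofloxacin as reference and medium-only controls. Plates were incubated at 37 °C for 16-18 h. MIC was the lowest concentration with no visible growth; three independent determinations, each in duplicate.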

[2] = test system: Staphylococcus aureus; test: Antibacterial activity against methicillin/ceftriaxone/meropenem-resistant Staphylococcus aureus NRS10193 clinical isolate assessed as bacterial growth inhibition incubated for 16 to 18 hrs by CLSI based antibiotic susceptibility testing method; type: functional; conditions: time 16-18 hrs; in short: as §1
[3] = test system: Staphylococcus aureus; test: Bactericidal activity against Staphylococcus aureus ATCC 29213 assessed as reduction in remnant bacterial cells at 10 times MIC measured for 24 hrs by time-kill assay; type: functional
In short: (§2)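 Time-kill assay: S. aureus ATCC 29213 at ~10⁶ cfu/mL in MHB, exposed to 1X and 10X MIC at 37 °C, in triplicate. Samples taken at 0, 1, 6 and 24 h were serially diluted in PBS and plated on TSA for 18-20 h at 37 °C. Surviving cfu/mL were counted against untreated controls.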

[4] = test system: Mycobacteroides chelonae; test: Antimycobacterial activity against Mycobacteroides chelonae ATCC 35752 assessed as bacterial growth inhibition incubated for 72 hrs by resazurin dye based broth microdilution method; type: functional, organism-based
In short: (§3)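 Broth microdilution in Middlebrook 7H9 with 10% ADC-Tween-80 (0.2% glycerol, 0.05% Tween-80), inoculum ~10⁶ cfu/mL. Compounds came from 10 mg/mL DMSO stocks and were tested as two-fold serial dilutions at 37 °C, 7 days for M. tuberculosis H37Rv and 72 h for NTM. Growth was read visually with PrestoBlue resazurin dye; MIC was the lowest concentration preventing growth. Triplicate determinations, each in duplicate.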

[5] = test system: Staphylococcus aureus; test: Bactericidal activity against Staphylococcus aureus ATCC 29213 assessed as reduction in remnant bacterial cells measured for 24 hrs by time-kill assay; type: functional, organism-based; in short: as §2
[6] = test system: Mycolicibacterium fortuitum; test: Antimycobacterial activity against Mycobacterium fortuitum ATCC 6841 assessed as bacterial growth inhibition incubated for 72 hrs by resazurin dye based broth microdilution method; type: functional, organism-based; in short: as §3
[7] = test system: Staphylococcus aureus; test: Antibacterial activity against methicillin/ceftriaxone/meropenem-resistant Staphylococcus aureus NRS10191 clinical isolate assessed as bacterial growth inhibition incubated for 16 to 18 hrs by CLSI based antibiotic susceptibility testing method; type: functional; conditions: time 16-18 hrs; in short: as §1
[8] = test system: Pseudomonas aeruginosa; test: Antibacterial activity against Pseudomonas aeruginosa ATCC 27853 assessed as bacterial growth inhibition incubated for 16 to 18 hrs by CLSI based antibiotic susceptibility testing method; type: functional, organism-based; conditions: time 16-18 hrs; in short: as §1
[9] = test system: Staphylococcus aureus; test: Antibacterial activity against methicillin/ceftriaxone/meropenem-resistant Staphylococcus aureus NRS10129 clinical isolate assessed as bacterial growth inhibition incubated for 16 to 18 hrs by CLSI based antibiotic susceptibility testing method; type: functional; conditions: time 16-18 hrs; in short: as §1
[10] = test system: Mycobacterium tuberculosis; test: Antimycobacterial activity against Mycobacterium tuberculosis H37Rv ATCC 27294 assessed as bacterial growth inhibition incubated for 7 days by resazurin dye based broth microdilution method; type: functional; conditions: H37Rv ATCC 27294, 168 h, time 7 day; in short: as §3
[11] = test system: Staphylococcus aureus; test: Antibacterial activity against methicillin/ceftriaxone/meropenem-resistant Staphylococcus aureus NRS10186 clinical isolate assessed as bacterial growth inhibition incubated for 16 to 18 hrs by CLSI based antibiotic susceptibility testing method; type: functional; conditions: time 16-18 hrs; in short: as §1
[12] = test system: Staphylococcus aureus; test: Antibacterial activity against methicillin/ceftriaxone-resistant Staphylococcus aureus NRS10194 clinical isolate assessed as bacterial growth inhibition incubated for 16 to 18 hrs by CLSI based antibiotic susceptibility testing method; type: functional; conditions: time 16-18 hrs; in short: as §1
[13] = test system: Escherichia coli; test: Antibacterial activity against Escherichia coli ATCC 25922 assessed as bacterial growth inhibition incubated for 16 to 18 hrs by CLSI based antibiotic susceptibility testing method; type: functional, organism-based; conditions: time 16-18 hrs; in short: as §1
[14] = Selectivity index, ratio of CC50 for African green monkey Vero cells to MIC for Staphylococcus aureus ATCC 29213; type: toxicity, cell-based; conditions: read-out: Selectivity Index
[15] = Cytotoxicity against African green monkey Vero cells by MTT assay; type: toxicity, cell-based; conditions: chlorocebus sabaeus
In short: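 Vero cells were seeded at ~10³ per well at 37 °C, 5% CO2. After 24 h, compounds were added at 5-100 mg/L for 72 h. […] was added for 4 h, formazan was dissolved in DMSO and read at 540 nm. CC50 was taken as the lowest concentration reducing viability by 50%; doxorubicin was the positive control; triplicate.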

[16] = test system: Staphylococcus aureus; test: Antibacterial activity against methicillin/ceftriaxone/meropenem/gentamycin/linezolid-resistant Staphylococcus aureus NRS10119 clinical isolate assessed as bacterial growth inhibition incubated for 16 to 18 hrs by CLSI based antibiotic susceptibility testing method; type: functional; conditions: time 16-18 hrs; in short: as §1
[17] = test system: Staphylococcus aureus; test: Antibacterial activity against Staphylococcus aureus ATCC 29213 assessed as bacterial growth inhibition incubated for 16 to 18 hrs by CLSI based antibiotic susceptibility testing method; type: functional; conditions: time 16-18 hrs; in short: as §1
[18] = test system: Staphylococcus aureus; test: Antibacterial activity against methicillin-sensitive Staphylococcus aureus ATCC 29213 clinical isolate assessed as bacterial growth inhibition incubated for 16 to 18 hrs by CLSI based antibiotic susceptibility testing method; type: functional; conditions: time 16-18 hrs; in short: as §1
[19] = test system: Staphylococcus aureus; test: Antibacterial activity against methicillin/ceftriaxone/meropenem/vancomycin/teicoplanin-resistant Staphylococcus aureus VRS4 clinical isolate assessed as bacterial growth inhibition incubated for 16 to 18 hrs by CLSI based antibiotic susceptibility testing method; type: functional; conditions: time 16-18 hrs; in short: as §1
[20] = test system: Mycobacteroides abscessus; test: Antimycobacterial activity against Mycobacterium abscessus ATCC 19977 assessed as bacterial growth inhibition incubated for 72 hrs by resazurin dye based broth microdilution method; type: functional, organism-based; in short: as §3
[21] = test system: Staphylococcus aureus; test: Antibacterial activity against methicillin/ceftriaxone/meropenem/gentamycin/vancomycin/teicoplanin-resistant Staphylococcus aureus VRS1 clinical isolate assessed as bacterial growth inhibition incubated for 16 to 18 hrs by CLSI based antibiotic susceptibility testing method; type: functional; conditions: time 16-18 hrs; in short: as §1
[22] = test system: Staphylococcus aureus; test: Antibacterial activity against methicillin/ceftriaxone/meropenem/gentamycin/linezolid-resistant Staphylococcus aureus NRS10100 clinical isolate assessed as bacterial growth inhibition incubated for 16 to 18 hrs by CLSI based antibiotic susceptibility testing method; type: functional; conditions: time 16-18 hrs; in short: as §1
[23] = test system: Klebsiella pneumoniae; test: Antibacterial activity against Klebsiella pneumoniae BAA 1705 assessed as bacterial growth inhibition incubated for 16 to 18 hrs by CLSI based antibiotic susceptibility testing method; type: functional, organism-based; conditions: time 16-18 hrs; in short: as §1
[24] = test system: Staphylococcus aureus; test: Antibacterial activity against methicillin/ceftriaxone/meropenem-resistant Staphylococcus aureus NRS10198 clinical isolate assessed as bacterial growth inhibition incubated for 16 to 18 hrs by CLSI based antibiotic susceptibility testing method; type: functional; conditions: time 16-18 hrs; in short: as §1
[25] = test system: Staphylococcus aureus; test: Antibacterial activity against methicillin/ceftriaxone/meropenem-resistant Staphylococcus aureus NRS10192 clinical isolate assessed as bacterial growth inhibition incubated for 16 to 18 hrs by CLSI based antibiotic susceptibility testing method; type: functional; conditions: time 16-18 hrs; in short: as §1
[26] = test system: Acinetobacter baumannii; test: Antibacterial activity against Acinetobacter baumannii BAA 1605 assessed as bacterial growth inhibition incubated for 16 to 18 hrs by CLSI based antibiotic susceptibility testing method; type: functional, organism-based; conditions: time 16-18 hrs; in short: as §1
[27] = test system: Staphylococcus aureus; test: Antimicrobial activity against Staphylococcus aureus assessed as microbial growth inhibition; type: functional

| Compound | MIC [1] | MIC [2] | growth inhibition (GI) [4] | growth inhibition (GI) [6] | MIC [7] | growth inhibition (GI) [8] | MIC [9] | MIC [10] | MIC [11] | MIC [12] | growth inhibition (GI) [13] | selectivity ratio [14] | CC50 [15] | MIC [16] | MIC [17] | MIC [18] | MIC [19] | growth inhibition (GI) [20] | MIC [21] | MIC [22] | further results |
| --- | --- | --- | --- | --- | --- | --- | --- | --- | --- | --- | --- | --- | --- | --- | --- | --- | --- | --- | --- | --- | --- |
| O=C1c2cccc3cccc(c23)C(=O)N1CCN1CCN(C(=S)NC2CCCCCC2)CC1 | 1 µg/mL (≈ 2.15 µM) | 1 µg/mL (≈ 2.15 µM) | inactive | inactive | 1 µg/mL (≈ 2.15 µM) | inactive | 0.5 µg/mL (≈ 1.08 µM) | > 64 µg/mL | 1 µg/mL (≈ 2.15 µM) | 0.5 µg/mL (≈ 1.08 µM) | inactive | > 80 | > 20 µg/mL | 1 µg/mL (≈ 2.15 µM) | 0.25 µg/mL (≈ 0.538 µM) | 0.5 µg/mL (≈ 1.08 µM) | 0.5 µg/mL (≈ 1.08 µM) | inactive | 1 µg/mL (≈ 2.15 µM) | 0.5 µg/mL (≈ 1.08 µM) | Activity [3]: ~5 log10CFU/ml; Activity [5]: Dose-Dependent Effect; growth inhibition (GI) [23]: inactive; MIC [24]: 1 µg/mL (≈ 2.15 µM); MIC [25]: 0.5 µg/mL (≈ 1.08 µM); growth inhibition (GI) [26]: inactive |
| CCCOC(=O)c1ccc2sc(NC(=S)N[C@@H]3O[C@H](COC(C)=O)[C@@H](OC(C)=O)[C@H](OC(C)=O)[C@H]3OC(C)=O)nc2c1 | – | – | – | – | – | – | – | – | – | – | – | – | – | – | – | – | – | – | – | – | MIC [27]: 0.78 µg/mL (≈ 1.25 µM) |
| O=C1c2cccc3cccc(c23)C(=O)N1CCN1CCN(C(=S)NC2CCCC2)CC1 | 0.25 µg/mL (≈ 0.573 µM) | 0.125 µg/mL (≈ 0.286 µM) | inactive | inactive | 0.125 µg/mL (≈ 0.286 µM) | inactive | 0.25 µg/mL (≈ 0.573 µM) | 2 µg/mL (≈ 4.58 µM) | 0.25 µg/mL (≈ 0.573 µM) | 0.125 µg/mL (≈ 0.286 µM) | inactive | > 160 | > 20 µg/mL | 0.125 µg/mL (≈ 0.286 µM) | 0.125 µg/mL (≈ 0.286 µM) | 0.125 µg/mL (≈ 0.286 µM) | 0.125 µg/mL (≈ 0.286 µM) | inactive | 0.125 µg/mL (≈ 0.286 µM) | 0.25 µg/mL (≈ 0.573 µM) | Activity [3]: ~5 log10CFU/ml; Activity [5]: Dose-Dependent Effect; growth inhibition (GI) [23]: inactive; MIC [24]: 0.125 µg/mL (≈ 0.286 µM); MIC [25]: 0.125 µg/mL (≈ 0.286 µM); growth inhibition (GI) [26]: inactive |
| COc1ccc(-c2csc(NC(=S)N[C@@H]3O[C@H](COC(C)=O)[C@@H](OC(C)=O)[C@H](OC(C)=O)[C@H]3OC(C)=O)n2)cc1[N+](=O)[O-] | – | – | – | – | – | – | – | – | – | – | – | – | – | – | – | – | – | – | – | – | MIC [27]: 0.78 µg/mL (≈ 1.22 µM) |
| O=C(CN1C(=O)c2cccc3cccc(c23)C1=O)N1CCC(NC(=S)NC2CCCCC2)CC1 | 0.125 µg/mL (≈ 0.261 µM) | 0.125 µg/mL (≈ 0.261 µM) | inactive | inactive | 0.125 µg/mL (≈ 0.261 µM) | inactive | 0.125 µg/mL (≈ 0.261 µM) | > 64 µg/mL | 0.125 µg/mL (≈ 0.261 µM) | 0.125 µg/mL (≈ 0.261 µM) | inactive | > 800 | > 100 µg/mL | 0.125 µg/mL (≈ 0.261 µM) | 0.125 µg/mL (≈ 0.261 µM) | 0.125 µg/mL (≈ 0.261 µM) | 0.125 µg/mL (≈ 0.261 µM) | inactive | 0.125 µg/mL (≈ 0.261 µM) | 0.125 µg/mL (≈ 0.261 µM) | growth inhibition (GI) [23]: inactive; MIC [24]: 0.125 µg/mL (≈ 0.261 µM); MIC [25]: 0.125 µg/mL (≈ 0.261 µM); growth inhibition (GI) [26]: inactive |
